ChEMBL document CHEMBL4028872, “Structure-Activity Relationship, Pharmacological Characterization, and Molecular Modeling of Noncompetitive Inhibitors of the Betaine/γ-Aminobutyric Acid Transporter 1 (BGT1)” (J Med Chem, 2017)
Activity calls are given as the source filed them. The rule behind the calls is not given here.

Tests used:
[1] = target: Sodium- and chloride-dependent betaine transporter (Homo sapiens, UniProt P48065, S381A); assay: Inhibition of human BGT1 S381A mutant expressed in tsA201 cells assessed as reduction in [3H]GABA uptake after 3 mins by scintillation counting method; format: cell-based
Procedure, shortened: (§1)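 Site-directed mutant transporters transiently transfected (PolyFect) into tsA201 cells, plated and used about 24 h later. Cells were washed with HBSS containing 20 mM HEPES, 1 mM CaCl2 and 1 mM MgCl2, pH 7.4. IC50 was taken from variable-slope sigmoidal fits. Triplicates, at least three independent experiments.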

[2] = target: Sodium- and chloride-dependent betaine transporter (Homo sapiens, UniProt P48065, S345A); assay: Inhibition of human BGT1 S345A mutant expressed in tsA201 cells assessed as reduction in [3H]GABA uptake after 3 mins by scintillation counting method; format: cell-based; procedure, shortened: as §1
[3] = target: Sodium- and chloride-dependent betaine transporter (Homo sapiens, UniProt P48065, I386M); assay: Inhibition of human BGT1 I386M mutant expressed in tsA201 cells assessed as reduction in [3H]GABA uptake after 3 mins by scintillation counting method; format: cell-based; procedure, shortened: as §1
[4] = target: Sodium- and chloride-dependent betaine transporter (Homo sapiens, UniProt P48065, V337I); assay: Inhibition of human BGT1 V337I mutant expressed in tsA201 cells assessed as reduction in [3H]GABA uptake after 3 mins by scintillation counting method; format: cell-based; procedure, shortened: as §1
[5] = target: Sodium- and chloride-dependent betaine transporter (Homo sapiens, UniProt P48065, K317R); assay: Inhibition of human BGT1 K317R mutant expressed in tsA201 cells assessed as reduction in [3H]GABA uptake after 3 mins by scintillation counting method; format: cell-based; procedure, shortened: as §1
[6] = target: Sodium- and chloride-dependent betaine transporter (Homo sapiens, UniProt P48065, A328G); assay: Inhibition of human BGT1 A328G mutant expressed in tsA201 cells assessed as reduction in [3H]GABA uptake after 3 mins by scintillation counting method; format: cell-based; procedure, shortened: as §1
[7] = target: Histamine H1 receptor (Homo sapiens) (UniProt P35367); assay: Displacement of [3H]pyrilamine from human histamine H1 receptor expressed in HEK cell membranes at 10 uM after 90 mins by scintillation counting method
[8] = target: Sodium- and chloride-dependent betaine transporter (Homo sapiens, UniProt P48065, I340V); assay: Inhibition of human BGT1 I340V mutant expressed in tsA201 cells assessed as reduction in [3H]GABA uptake after 3 mins by scintillation counting method; format: cell-based; procedure, shortened: as §1
[9] = target: Sodium- and chloride-dependent betaine transporter (Homo sapiens, UniProt P48065); assay: Inhibition of human BGT1/human GAT3 chimera C expresses in tsA201 cells assessed as reduction in [3H]GABA uptake after 3 mins by scintillation counting method; format: cell-based
Procedure, shortened: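 BGT1/GAT3 chimeric constructs transiently expressed in tsA201 cells. After about 24 h, cells were washed in HEPES-buffered HBSS (1 mM CaCl2, 1 mM MgCl2, pH 7.4). IC50 came from variable-slope sigmoidal regression. Triplicates, at least two independent experiments.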

Chain of Sodium- and chloride-dependent betaine transporter (Homo sapiens, UniProt P48065, V337I) (P48065 whole entry V337I): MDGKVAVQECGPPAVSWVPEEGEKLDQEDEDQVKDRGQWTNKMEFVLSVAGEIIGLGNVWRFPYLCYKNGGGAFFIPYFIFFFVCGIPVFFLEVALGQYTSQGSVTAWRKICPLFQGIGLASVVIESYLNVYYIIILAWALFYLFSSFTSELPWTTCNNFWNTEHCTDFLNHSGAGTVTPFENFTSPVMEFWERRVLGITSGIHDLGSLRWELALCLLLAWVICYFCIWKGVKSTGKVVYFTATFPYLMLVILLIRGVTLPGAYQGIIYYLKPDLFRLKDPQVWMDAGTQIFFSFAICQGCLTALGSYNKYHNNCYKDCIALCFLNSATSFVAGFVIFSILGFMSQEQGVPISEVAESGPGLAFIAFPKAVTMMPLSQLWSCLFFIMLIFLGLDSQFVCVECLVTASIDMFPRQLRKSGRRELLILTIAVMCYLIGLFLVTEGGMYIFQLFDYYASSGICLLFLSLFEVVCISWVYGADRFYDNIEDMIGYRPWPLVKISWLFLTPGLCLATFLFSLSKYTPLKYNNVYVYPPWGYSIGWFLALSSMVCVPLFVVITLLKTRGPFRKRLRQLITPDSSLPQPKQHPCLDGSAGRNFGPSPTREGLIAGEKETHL
Chain of Sodium- and chloride-dependent betaine transporter (Homo sapiens, UniProt P48065, I340V) (P48065 whole entry I340V): as the sequence (P48065 whole entry V337I) above, with I337V, I340V counted along it
Chain of Sodium- and chloride-dependent betaine transporter (Homo sapiens, UniProt P48065) (P48065 whole entry, looked up): as the sequence (P48065 whole entry V337I) above, with I337V counted along it
Chain of Sodium- and chloride-dependent betaine transporter (Homo sapiens, UniProt P48065, A328G) (P48065 whole entry A328G): as the sequence (P48065 whole entry V337I) above, with A328G, I337V counted along it
Chain of Sodium- and chloride-dependent betaine transporter (Homo sapiens, UniProt P48065, S381A) (P48065 whole entry S381A): as the sequence (P48065 whole entry V337I) above, with I337V, S381A counted along it
Chain of Sodium- and chloride-dependent betaine transporter (Homo sapiens, UniProt P48065, K317R) (P48065 whole entry K317R): as the sequence (P48065 whole entry V337I) above, with K317R, I337V counted along it
Chain of Histamine H1 receptor (Homo sapiens) (P35367 whole entry): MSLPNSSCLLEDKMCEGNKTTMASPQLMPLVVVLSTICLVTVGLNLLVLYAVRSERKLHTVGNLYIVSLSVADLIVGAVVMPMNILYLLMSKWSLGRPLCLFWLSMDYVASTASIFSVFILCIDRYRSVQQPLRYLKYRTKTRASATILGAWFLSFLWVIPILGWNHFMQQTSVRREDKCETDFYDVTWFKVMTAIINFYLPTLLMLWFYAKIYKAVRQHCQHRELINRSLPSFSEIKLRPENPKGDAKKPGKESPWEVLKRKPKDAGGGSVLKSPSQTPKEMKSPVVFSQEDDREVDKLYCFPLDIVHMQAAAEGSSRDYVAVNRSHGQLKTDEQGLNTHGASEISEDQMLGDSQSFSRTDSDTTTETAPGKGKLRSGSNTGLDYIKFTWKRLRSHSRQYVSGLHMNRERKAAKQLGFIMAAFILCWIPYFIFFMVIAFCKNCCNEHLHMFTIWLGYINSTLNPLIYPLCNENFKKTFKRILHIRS
Chain of Sodium- and chloride-dependent betaine transporter (Homo sapiens, UniProt P48065, I386M) (P48065 whole entry I386M): as the sequence (P48065 whole entry V337I) above, with I337V, I386M counted along it
Chain of Sodium- and chloride-dependent betaine transporter (Homo sapiens, UniProt P48065, S345A) (P48065 whole entry S345A): as the sequence (P48065 whole entry V337I) above, with I337V, S345A counted along it

- IC50 [1]: 13 µM
- IC50 [2]: 21 µM
- IC50 [3]: 7 µM
- IC50 ([4]; read-out: IC50): 6 µM
- IC50 ([4]; read-out: pIC50 (converted)): 4.9 µM
- IC50 [5]: 13 µM
- IC50 [6]: 7 µM
- inhibition [7]: Active
- IC50 ([8]; read-out: IC50): 8 µM
- IC50 ([8]; read-out: pIC50 (converted)): 5.89 µM
- IC50 [9]: 58 µM
- pIC50 [9]: 4.6
Structure (SMILES): O=C(NC1CCN(Cc2ccccc2)CC1)c1ccc(Cl)cc1Cl
